Measurements published in ChEMBL document CHEMBL2311322, “On scaffold hopping: challenges in the discovery of sulfated small molecules as mimetics of glycosaminoglycans” (Bioorg Med Chem Lett, 2013).
The source made the active and inactive calls. No cut-off for these calls is given here.

Tests used:
[1] = target: Coagulation factor IX (Homo sapiens) (UniProt P00740); experiment: Inhibition of human coagulation factor 9a using spectrozyme F9a as substrate at 365 uM after 10 mins by spectrophotometric analysis
Sequence of Coagulation factor IX (Homo sapiens) (P00740 47-191 limits assumed): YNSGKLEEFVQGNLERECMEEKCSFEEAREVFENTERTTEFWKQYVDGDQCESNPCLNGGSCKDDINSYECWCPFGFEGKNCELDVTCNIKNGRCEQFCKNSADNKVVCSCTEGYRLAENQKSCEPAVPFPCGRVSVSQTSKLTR
Sequence of Coagulation factor IX (Homo sapiens) (P00740 227-461 limits assumed): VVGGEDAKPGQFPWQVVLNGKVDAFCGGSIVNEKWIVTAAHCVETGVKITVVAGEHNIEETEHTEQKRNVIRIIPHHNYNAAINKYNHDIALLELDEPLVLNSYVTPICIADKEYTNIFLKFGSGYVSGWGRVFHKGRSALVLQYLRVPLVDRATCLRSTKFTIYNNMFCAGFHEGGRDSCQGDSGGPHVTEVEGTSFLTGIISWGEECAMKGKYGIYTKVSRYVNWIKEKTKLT
How it was run: (§1)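 Chromogenic substrate hydrolysis screen against each coagulation protease (VIIa, IXa, Xa, XIa, XIIa), each with its appropriate substrate. Inhibitor was tested at a single concentration of 365 μM. Fractional residual activity was taken as the ratio of initial hydrolysis rates with and without inhibitor, read spectrophotometrically.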

[2] = target: Coagulation factor XI (Homo sapiens) (UniProt P03951); experiment: Inhibition of human coagulation factor 11a at 365 uM after 10 mins by spectrophotometric analysis; how it was run: as §1
Sequence of Coagulation factor XI (Homo sapiens) (P03951 19-387 limits assumed): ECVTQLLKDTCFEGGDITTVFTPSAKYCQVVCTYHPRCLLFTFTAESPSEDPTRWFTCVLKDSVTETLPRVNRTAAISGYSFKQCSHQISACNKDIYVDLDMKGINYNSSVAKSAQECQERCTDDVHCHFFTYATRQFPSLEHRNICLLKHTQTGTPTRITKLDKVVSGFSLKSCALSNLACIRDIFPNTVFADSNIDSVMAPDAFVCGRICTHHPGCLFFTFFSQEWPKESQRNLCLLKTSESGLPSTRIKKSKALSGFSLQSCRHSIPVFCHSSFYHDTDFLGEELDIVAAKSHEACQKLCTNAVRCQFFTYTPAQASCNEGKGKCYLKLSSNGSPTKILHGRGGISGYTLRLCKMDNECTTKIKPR
Sequence of Coagulation factor XI (Homo sapiens) (P03951 388-625 limits assumed): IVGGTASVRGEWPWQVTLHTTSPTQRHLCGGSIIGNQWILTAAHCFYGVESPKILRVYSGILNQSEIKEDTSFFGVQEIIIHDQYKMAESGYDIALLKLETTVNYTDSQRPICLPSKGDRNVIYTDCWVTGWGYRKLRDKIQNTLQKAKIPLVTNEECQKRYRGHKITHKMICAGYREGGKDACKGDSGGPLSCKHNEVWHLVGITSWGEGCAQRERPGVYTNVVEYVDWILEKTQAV

Prothrombin = Prothrombin (Homo sapiens, UniProt P00734); experiment: Inhibition of human alpha thrombin using spectrozyme TH as substrate
How it was run: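 Chromogenic assay: initial rate of Spectrozyme TH hydrolysis read spectrophotometrically at pH 7.4 and 25 °C across a range of inhibitor concentrations. Fractional loss of initial rate plotted against log concentration and fitted to a logistic dose–response equation to give IC50.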

[3] = target: Coagulation factor X (Homo sapiens) (UniProt P00742); experiment: Inhibition of human coagulation factor 10a using spectrozyme F10a as substrate at 365 uM after 10 mins by spectrophotometric analysis; how it was run: as §1
Sequence of Coagulation factor X (Homo sapiens) (P00742 41-179 limits assumed): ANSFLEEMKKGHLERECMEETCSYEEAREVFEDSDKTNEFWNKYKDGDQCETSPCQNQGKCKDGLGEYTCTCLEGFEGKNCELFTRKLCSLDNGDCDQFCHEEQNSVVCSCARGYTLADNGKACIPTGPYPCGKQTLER
Sequence of Coagulation factor X (Homo sapiens) (P00742 235-488 limits assumed): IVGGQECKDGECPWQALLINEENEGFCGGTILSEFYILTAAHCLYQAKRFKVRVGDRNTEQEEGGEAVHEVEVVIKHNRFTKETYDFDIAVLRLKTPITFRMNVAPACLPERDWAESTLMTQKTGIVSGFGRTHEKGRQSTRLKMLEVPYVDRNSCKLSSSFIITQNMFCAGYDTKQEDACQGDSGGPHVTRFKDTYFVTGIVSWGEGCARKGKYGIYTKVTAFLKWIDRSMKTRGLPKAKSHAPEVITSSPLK

[4] = target: T1, Coagulation factor XII (Homo sapiens) (UniProt P00748); experiment: Inhibition of human coagulation factor 12a using spectrozyme F12a as substrate at 365 uM after 10 mins by spectrophotometric analysis; how it was run: as §1
T1 sequence (whole entry): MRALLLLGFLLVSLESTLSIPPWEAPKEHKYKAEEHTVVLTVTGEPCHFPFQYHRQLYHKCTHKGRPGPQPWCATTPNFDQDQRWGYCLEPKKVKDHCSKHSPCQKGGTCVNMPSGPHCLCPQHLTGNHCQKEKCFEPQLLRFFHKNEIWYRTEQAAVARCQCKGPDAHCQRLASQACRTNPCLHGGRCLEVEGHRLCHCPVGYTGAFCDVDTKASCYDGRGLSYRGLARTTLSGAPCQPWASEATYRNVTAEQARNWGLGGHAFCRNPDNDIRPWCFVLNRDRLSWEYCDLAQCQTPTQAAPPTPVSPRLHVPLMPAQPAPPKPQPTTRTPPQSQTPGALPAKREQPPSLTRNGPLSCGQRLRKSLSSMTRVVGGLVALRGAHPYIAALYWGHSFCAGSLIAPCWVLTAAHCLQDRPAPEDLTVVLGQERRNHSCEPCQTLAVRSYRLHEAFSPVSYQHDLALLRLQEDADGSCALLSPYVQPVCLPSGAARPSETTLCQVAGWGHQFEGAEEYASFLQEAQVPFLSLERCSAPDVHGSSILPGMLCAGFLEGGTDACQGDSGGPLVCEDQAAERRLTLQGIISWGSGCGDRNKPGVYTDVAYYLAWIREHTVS

Plasma = experiment: Anticoagulant activity in human plasma assessed as inhibition of Cacl2-induced coagulation after 4 mins by fibrometric analysis; format: functional
How it was run: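 Human plasma clotting times were read on a fibrometer in both prothrombin time (PT) and activated partial thromboplastin time (APTT) formats, across a range of inhibitor concentrations. Trend lines of clotting time versus concentration gave the concentration needed to double clotting time (2×PT, 2×APTT).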

[5] = target: T2, Coagulation factor VII (Homo sapiens) (UniProt P08709); experiment: Inhibition of human coagulation factor 7a using spectrozyme 7a as substrate at 365 uM after 10 mins by spectrophotometric analysis; how it was run: as §1
T2 sequence (whole entry): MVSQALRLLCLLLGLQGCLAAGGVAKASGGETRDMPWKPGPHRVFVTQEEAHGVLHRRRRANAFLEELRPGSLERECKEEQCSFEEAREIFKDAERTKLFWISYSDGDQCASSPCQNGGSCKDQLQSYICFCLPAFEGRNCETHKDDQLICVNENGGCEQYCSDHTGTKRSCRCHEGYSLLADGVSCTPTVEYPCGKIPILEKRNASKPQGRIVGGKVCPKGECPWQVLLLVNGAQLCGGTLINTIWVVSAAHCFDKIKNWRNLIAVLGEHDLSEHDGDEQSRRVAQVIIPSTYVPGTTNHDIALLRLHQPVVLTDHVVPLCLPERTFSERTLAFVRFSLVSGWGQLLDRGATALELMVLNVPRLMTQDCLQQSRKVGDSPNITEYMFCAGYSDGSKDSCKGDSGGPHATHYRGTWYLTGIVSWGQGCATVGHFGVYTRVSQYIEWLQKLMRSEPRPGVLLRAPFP

Human alphaherpesvirus 1 = experiment: Binding affinity to Herpes simplex virus 1 recombinant Lys25-His332-truncated His6-tagged glycoprotein D expressed in Escherichia coli measured after 3 hrs by affinity co-electrophoretic analysis

Row | Activity (Human alphaherpesvirus 1) | Compound | inhibition [1] | inhibition [2] | IC50 (Prothrombin) | inhibition [3] | inhibition [4] | 2PT (Plasma) | 2aPTT (Plasma) | inhibition [5]
1 |  | N#Cc1c(SCC(=O)c2cccc(OS(=O)(=O)O)c2OS(=O)(=O)O)nc([N+](=O)[O-])c(C#N)c1-c1ccc(OCc2ccccc2)cc1 | > 20% | Active | 65.9 µM | > 20% | > 20% | 606 µM | 550 µM | > 20%
2 | 19 µM | O=C(O)C1=C[C@H](O)[C@@H](OS(=O)(=O)O)[C@@H](O[C@H]2[C@H](O)[C@@H](NS(=O)(=O)O)[C@@H](O[C@H]3[C@H](O)[C@@H](OS(=O)(=O)O)[C@@H](O[C@H]4[C@H](O)[C@@H](NS(=O)(=O)O)[C@@H](O[C@H]5[C@H](O)[C@@H](OS(=O)(=O)O)[C@@H](O[C@H]6[C@H](OS(=O)(=O)O)[C@@H](NS(=O)(=O)O)[C@@H](O[C@H]7[C@H](O)[C@@H](OS(=O)(=O)O)[C@@H](O[C@H]8[C@H](O)[C@@H](NS(=O)(=O)O)[C@@H](O)O[C@@H]8COS(=O)(=O)O)O[C@H]7C(=O)O)O[C@@H]6COS(=O)(=O)O)O[C@H]5C(=O)O)O[C@@H]4COS(=O)(=O)O)O[C@H]3C(=O)O)O[C@@H]2COS(=O)(=O)O)O1 |  |  |  |  |  |  |  | 
3 |  | O=C(Nc1ccc(OS(=O)(=O)O)cc1)c1cccc(N2C(=O)c3ccc(C(=O)Nc4ccc(OS(=O)(=O)O)cc4)cc3C2=O)c1 | > 20% | inactive | 286 µM | > 20% | > 20% |  |  | > 20%
